Source: PubChem BioAssay
HCT116 bCat-KO: beta-catenin-lacking colon tumor cell growth suppression; HCT116 beta-catenin knockout viability, CellTiter-Glo, 60 h; stronger effect = lower value; viability, % at 10 µM; actives 1.5% (n = 140,000);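 active = viability at or under a set limit, the compound median less 4 SD, cut at about 6% in these data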;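 also: 0% = Hyamine 1622 control at 20 µM and 100% = untreated cell control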
H69AR growth 86K: growth inhibitors of human H69AR lung tumor cells; AID 598; actives 6% (n = 85,000); H69AR lung tumor viability, ATP luminescence, 72 h; stronger effect = lower value; viability, % at 10 µM;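 active = viability at or below 40%; inactive = viability above 40%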;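 also: multidrug resistant small cell line overexpressing MRP-1 efflux transporter; 100% = mean luminescence of untreated control wells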
Cav3 T inh: inhibitors of human Cav3.2 T-type calcium channel | O95180 | Cav3.2-expressing cells, Fluo-4 calcium fluorescence FDSS; stronger effect = lower value | B-score at 10 µM | actives 4% (n = 100,000) | AID 449739;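 active = single-dose well whose peak fluorescence ratio is a statistical outlier from its plate by either plate-standardised score or position-corrected B-score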
PTEN del growth: PTEN-deleted cell growth suppression | HCT116 PTEN-null viability, CellTiter-Glo, 60 h; stronger effect = lower value | viability, % at 10 µM | actives 1.2% (n = 140,000);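 active = viability at or below a set limit, 4 SD under the median of all tested compounds, cut at about 3.7% in these data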;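 also: PTEN knockout HCT116 line with beta catenin targeted HCT116 as companion control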
HUVEC inhibit: inhibitors of human endothelial cell proliferation | actives 1.1% (n = 86,000) | HUVEC proliferation, CellTiter-Glo luminescence, 72 h; stronger effect = lower value | viability, % at 10 µM (by protocol);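 active = viability at or below 30%; inactive = viability above 30%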;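 also: 100% = median luminescence of DMSO-only cell control wells on each plate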
Fibroblast inh: blocks proliferation of human lung fibroblasts; LL 47 human lung fibroblast viability, ATP luminescence; stronger effect = lower value; viability, % at 10 µM; actives 1.1% (n = 85,000); AID 719;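 active = viability at or below 50% in the single dose screen; inactive = viability above 50%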;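 also: compound exposure lasted 72 h before the ATP readout; 100% = median luminescence of untreated cell-only wells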
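Material: human lung fibroblast line LL 47, low passage; Evaluation: viability percentage against median untreated-cell control; Buffer or medium: 15% FBS in IMEM; Incubation: 72 h compound exposure at 37 °C after overnight plating; Dosing: 0.1% DMSO in all compound wells; Measured by: CellTiter-Glo luminescence.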
An asterisk follows results filed as active; nt = no result given. Sampled rows, rich in hits. Any-hit rate of the full collection: about 7.1%.

SMILES	HCT116 bCat-KO	H69AR growth 86K	Cav3 T inh	PTEN del growth	HUVEC inhibit	Fibroblast inh
C=CCOC(=O)C1=C[C@H](c2csc3ccccc23)C[C@H](OCc2ccc(CO)cc2)O1	nt	nt	-0.93	nt	nt	nt
CCOc1cc(-c2nc3ccccn3c2NCC2CCCO2)ccc1O (centres undefined)	72	28*	-1.1	72	70	98
Cc1ccc(C(O)(c2ccccc2)c2ccccc2C(C)N(C)C)c(C)c1 (centres undefined)	3.5*	nt	-2.9	1.8*	nt	nt
Cc1cc(C)n(-c2nnc(NC(C)(C)C)nn2)n1	84	nt	nt	95	nt	nt
CCCCCC(=O)Nc1cccc(C2=NOC3(C2)C[C@H](C(N)=O)N(C(=O)c2ccccc2C(=O)c2ccccc2)C3)c1 (some centres undefined)	nt	nt	-2.8	nt	nt	nt
COc1ccc(Nc2nc(N3CCCC3)nc3ccccc23)c(OC)c1	1.4*	2.1*	-0.91	1.4*	32	105
CCCCNc1c2c(nc3c(-c4ccccc4)c(C)nn13)CCC2	85	27*	0.071	87	80	84
CC1(C)Cc2c(C#N)c(N3CCCC3)nc(-c3ccco3)c2CO1	86	45	-1.7	87	80	84
O=S(=O)(Cc1ccccc1)N1CCc2ccccc21	60	28*	-2.2	44	77	96
CCOc1ccc(C(=O)/C=C/c2ccc(SC)cc2)cc1	24	nt	-0.4	29	nt	nt
CCN(c1cccc(C(F)(F)F)c1)S(=O)(=O)c1ccc2c(c1)CCN2C(=O)C1CC1	44	63	-4.7*	55	81	85
C(=N\n1cnnc1)/c1cccc(Oc2ccccc2)c1	96	105	0.69	99	105	102
O=C(CN1CCC(C(=O)c2ccc(F)cc2)CC1)Nc1ccc(F)cc1	67	87	-5.4*	67	77	107
COc1cc(C(=O)Nc2ccc(N(C)C)cc2)cc(OC)c1OC	78	33*	-0.41	68	81	97
Cc1ccc(NCC(=O)N/N=C/c2cccc(Oc3ccccc3)c2)cc1	31	nt	nt	25	nt	nt
COc1ccc(OC)c(-c2cc(C(=O)Nc3cc(C)on3)no2)c1	93	93	-0.27	90	74	94
COC(=O)c1ccc(CSc2nc3ccccc3c(=O)n2CC(C)C)o1	77	104	-4.7*	76	110	103
CC1Cc2ccccc2N1C(=O)c1cc2sccc2n1Cc1ccc(F)cc1 (centres undefined)	65	90	-5.6*	65	91	85
O=P(OCC1CC1)(c1ccccc1)c1ccccc1	100	nt	nt	106	nt	nt
O=C1c2ccccc2C(Nc2cccc(C(F)(F)F)c2)N1Cc1ccco1 (centres undefined)	64	55	-5.2*	65	99	89
CCOC(=O)c1sc(NC(=O)CSc2n[nH]c(-c3ccncc3)n2)c(C#N)c1C	98	19*	1.2	107	47	98
COC(=O)\C(C(C)=O)=C(/C=C/C=C/C=C/N(C)C)N(C)C	97	86	-7*	100	98	94
CCC(C)[C@@H](NC(=O)OC(C)(C)C)c1nnc(S(=O)(=O)Cc2cccc(C)c2)o1 (some centres undefined)	21	1.6*	2.8	54	76	6.2*
CC(=O)/C(=N\Nc1ccccc1)Sc1nnc(-c2ccccc2)n1-c1ccccc1	93	nt	nt	99	nt	nt
Cc1ccc(N2CCN(c3cc(C)nc4c5c(C)cc(C)nc5nn34)CC2)cc1	nt	87	nt	nt	104	105
SMILES	HCT116 bCat-KO	H69AR growth 86K	Cav3 T inh	PTEN del growth	HUVEC inhibit	Fibroblast inh
CN1CCN(C(=O)CSc2ccc(C(F)(F)F)cc2[N+](=O)[O-])CC1	74	nt	nt	85	nt	nt
COC(=O)c1sccc1NC(=O)c1cc(-c2cccc(C)c2)nc2ccccc12	2.0*	nt	-0.29	0.8*	nt	nt
COc1ccc(-n2c(SCC(=O)NNC(=O)c3ccccc3C)nnc2-c2ccncc2)cc1	92	nt	0.87	96	nt	nt
Cn1c(=O)n(C)c2cc(NC(=O)CSc3nnc(-c4ccccc4O)n3-c3ccccc3)ccc21	60	33*	0.021	63	75	90
Cc1nc2nc(C)c(CCC(=O)NCc3ccc4c(c3)OCO4)c(C)n2n1	107	26*	0.33	98	96	99
COc1ccc(/C=N/NC(=O)c2ccccc2F)cc1CN1CCN(c2ccc(F)cc2)CC1	86	nt	nt	91	nt	nt
Cc1nc(Cl)sc1C(=O)Nc1cccc(Cl)c1C	67	nt	nt	80	nt	nt
Cc1[nH]n2c(=O)cc(C(C)C)nc2c1-c1ccccc1	67	14*	nt	74	58	66
COc1ccccc1CC(=O)Nc1ccc(-c2noc(COc3cccc(C)c3C)n2)cc1	75	38*	-1.1	82	80	105
CCOc1ccc(NC(=O)c2ccc(NC(=O)c3cn4c5c(c(N6CCN(C)CC6)c(F)cc5c3=O)OCC4C)cc2)cc1 (centres undefined)	2.3*	nt	nt	2.2*	nt	nt
CCn1cnc2c1c(=O)n(CC(=O)Nc1ccc3c(c1)OC(F)(F)O3)c(=O)n2Cc1ccccc1	89	32*	-2.1	73	86	84
CCCCc1cc(=O)oc2cc(OCC(=O)N3CCc4ccccc43)ccc12	94	29*	-0.35	99	55	104
COc1cccc(C(=O)CSc2nnc(-c3cccs3)o2)c1	98	107	0.059	113	94	101
O=C(O)CC(c1ccc(Cl)cc1)N1C(=O)CCC1=O (centres undefined)	99	94	0.49	95	94	99
O=C(Nc1ccc(Oc2nnc(-c3ccccc3)c3ccccc23)cc1)c1ccccc1	77	nt	nt	64	nt	nt
O=C(NCCc1c[nH]c2ccccc12)C(=O)NCC1OCCN1S(=O)(=O)c1ccc(Cl)cc1 (centres undefined)	60	nt	-7.1*	60	nt	nt
O=C(CSc1ccc(-c2ccco2)nn1)c1ccccc1	82	nt	nt	81	nt	nt
CCOc1cc(S(=O)(=O)NCC2OCCc3ccccc32)c(OCC)cc1-n1cnnn1 (centres undefined)	102	64	0.7	102	102	96
COc1ccc(-c2[nH]ncc2-c2csc(C)n2)c(O)c1	96	nt	nt	77	nt	nt
CCCCCCC1CCC(C(=O)NC(CCSC)C(=O)NC(C(=O)OC)C(C)C)CC1 (centres undefined)	14	81	-6.8*	18	77	85
COc1cc2nc(SCc3ccc(C(F)(F)F)cc3)n(Cc3cccs3)c(=N)c2cc1OC	64	nt	0.29	75	nt	nt
COc1ccc(OCCn2c(=N)n(CCO)c3ccccc32)cc1	75	80	-0.3	84	107	97
CCOc1ccccc1C(=O)N1CCC(n2nnc3cc(C)ccc32)CC1	84	89	0.94	88	101	101
COCc1cc(C)nc(OCC(=O)N/N=C/c2cc(C)n(-c3c(C)cccc3C)c2C)c1C#N	88	nt	-4.4*	83	nt	nt
Cc1cc(C)cc(OCC(=O)N2N=C(C(F)(F)F)CC2(O)C(C)(C)C)c1 (centres undefined)	89	34*	-4.3*	90	91	98
